14 molecules from ChEMBL document CHEMBL4602615, “Upregulation of p53 through induction of MDM2 degradation: Amino acid prodrugs of anthraquinone analogs” (Bioorg Med Chem Lett, 2020) can be followed below.

As usually defined, the solubility is the concentration that dissolves in the medium under given conditions. Broadly, the IC50 is the concentration at which inhibition is half-maximal.

In brackets after ≈: the same amount, converted by molar mass. Activity calls are given as the source filed them. No cut-off for these calls is given here. Where only a bound is given, the exact number is not on record here.

Data set [1] is described as follows: Aqueous solubility of compound in PBS buffer at pH 7.4 by HPLC analysis. Format: physicochemical.
Data set [2] can be described thus: Prodrug conversion assessed as porcine liver Esterase-mediated compound hydrolysis by measuring half life by HPLC analysis. Format: ADME, Sus scrofa. Particulars: pig, isolated protein. An outline of the steps: (§1)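 Amino-acid ester prodrugs incubated with the hydrolytic enzyme in PBS, pH 7.4, at 37 °C. Release of parent anthraquinone monitored by HPLC, and half-life derived.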

The subject of the next data set is HeLa. The data set can be described thus: Cytotoxicity against human HeLa cells assessed as reduction in cell viability by WST8 assay. Format: functional, cell-based. Put shortly: (§2)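 WST-8 viability read-out in HeLa cells and in an in-house established wild-type p53 leukemia line (EU-1). IC50 derived from the concentration–response data.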
The nature of data set [3]: Prodrug conversion assessed as porcine pancreas Kallikrein-mediated compound hydrolysis by measuring half life by HPLC analysis. The class given is ADME, Sus scrofa. Particulars: pig. An outline of the steps:
as §1

The nature of data set [4]: Prodrug conversion in PBS buffer assessed as half life at pH 7.4 and 37 degC by HPLC analysis. Format: physicochemical.
Data set [5] in a line: Prodrug conversion in cell culture media assessed as half life. Format: physicochemical.
Data set [6] in a line: Cytotoxicity against human EU1 cells assessed as reduction in cell viability by WST8 assay. Format: functional, cell-based. The following applies: EU-1. Put shortly:
as §2

Data set [7] addresses E3 ubiquitin-protein ligase Mdm2 (Homo sapiens) (UniProt Q00987). The data set can be described thus: Induction of MDM2 degradation in human EU1 cells assessed as upregulation of p53 protein expression at 1 uM by Western blot analysis. The class given is cell-based. Particulars: TDE = time-dependent effect. Put shortly: (§3)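 EU-1 is an in-house established leukemia line carrying wild-type p53. Cells were exposed across a series of concentrations and incubation times, then lysed. MDM2 and p53 protein levels were read by Western blot.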

Data set [8] shares this target. The data set can be described thus: Induction of MDM2 degradation in human EU1 cells assessed as downregulation of MDM2 protein expression incubated for 15 hrs by Western blot analysis. Format: cell-based. Put shortly:
as §3
In general terms: In western blotting, separated proteins are transferred to a membrane and probed.

The target is the same in data set [9]. The data set is described as follows: Induction of MDM2 degradation in human EU1 cells assessed as downregulation of MDM2 protein expression at 1 uM incubated for 4 to 16 hrs by Western blot analysis. Format: cell-based. Put shortly: as §3
For data set [10] the target is unchanged. The data set is described as follows: Induction of MDM2 degradation in human EU1 cells assessed as upregulation of p53 protein expression at 1 uM incubated for 4 to 8 hrs by Western blot analysis. The class given is cell-based. Put shortly: as §3
For data set [11] the target is unchanged. The data set is described as follows: Induction of MDM2 degradation in human EU1 cells assessed as downregulation of MDM2 protein expression at 1 uM by Western blot analysis. The class given is cell-based. The following applies: TDE = time-dependent effect. Put shortly:
as §3

For data set [12] the target is unchanged. The data set can be described thus: Induction of MDM2 degradation in human EU1 cells assessed as upregulation of p53 protein expression incubated for 15 hrs by Western blot analysis. The class given is cell-based. An outline of the steps:
as §3

The target is the same in data set [13]. The data set can be described thus: Induction of MDM2 degradation in human EU1 cells assessed as downregulation of MDM2 protein expression at 0.8 uM incubated for 15 hrs by Western blot analysis. The class given is cell-based. Put shortly:
as §3

The target is the same in data set [14]. The data set can be described thus: Induction of MDM2 degradation in human EU1 cells assessed as upregulation of p53 protein expression at 0.8 uM incubated for 15 hrs by Western blot analysis. The class given is cell-based. Put shortly:
as §3

Data set [15] in a line: Prodrug conversion in none-denaturated human EU1 cell lysates assessed as N-[4,5-bis(2-hydroxyethoxy)-9,10-dioxo-2-anthryl]-2-chloro-acetamide release measured within 15 mins by HPLC analysis. The following applies: 0.25 h. Format: ADME, subcellular, Lysate. An outline of the steps:
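Prodrug incubated with non-denatured lysate of EU-1 cells, an in-house wild-type p53 leukemia line, to assess activation by cellular components. Read-out was cleavage of the amino acid ester bond releasing the parent anthraquinone, followed over time.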

Setting [16] is: PBS buffer, read-out: solubility.

Chain of E3 ubiquitin-protein ligase Mdm2 (Homo sapiens) (Q00987 whole entry, looked up): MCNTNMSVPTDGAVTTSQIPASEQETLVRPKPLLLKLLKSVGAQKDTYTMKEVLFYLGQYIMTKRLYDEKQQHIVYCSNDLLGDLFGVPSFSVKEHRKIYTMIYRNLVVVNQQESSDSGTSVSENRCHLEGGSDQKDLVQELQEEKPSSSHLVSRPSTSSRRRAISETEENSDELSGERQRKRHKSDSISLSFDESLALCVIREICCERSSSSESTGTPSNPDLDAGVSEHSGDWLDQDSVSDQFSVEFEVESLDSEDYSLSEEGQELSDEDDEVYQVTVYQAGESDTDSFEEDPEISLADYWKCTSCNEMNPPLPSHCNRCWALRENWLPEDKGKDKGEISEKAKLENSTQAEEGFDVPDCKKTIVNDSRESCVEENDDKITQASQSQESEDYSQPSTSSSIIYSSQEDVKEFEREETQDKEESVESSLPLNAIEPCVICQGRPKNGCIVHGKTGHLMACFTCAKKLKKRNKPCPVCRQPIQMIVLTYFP

Turning to `Cl.NCC(=O)OCCOc1cccc2c1C(=O)c1c(OCCOC(=O)CN)cc(NC(=O)CCl)cc1C2=O`, the solubility in data set [1] (setting [16]) is over 100 mg/mL. In addition, the t1/2 came out at 10.1 min in data set [2], 35.9 min in data set [3], 31.5 min in data set [4] and 19.3 min in data set [5]. Besides, the IC50 turned out to be 3.66 µM in the data set on HeLa and 1.1 µM in data set [6].

Consider `C[C@H](N)C(=O)OCCOc1cccc2c1C(=O)c1c(OCCOC(=O)[C@H](C)N)cc(NC(=O)CCl)cc1C2=O.Cl`, for which the solubility in [1] (setting [16]) is over 100 mg/mL. Besides, the results for the t1/2 in data set [2], in data set [3] and in data set [4] were 6.2 min, 24.7 min and 100.9 min, respectively. Besides, the IC50 in the data set on HeLa was determined as 8.21 µM; in data set [6], 1.66 µM.

With `O=C(CCl)Nc1cc(O)c2c(c1)C(=O)c1cccc(O)c1C2=O`, in [1] (buffer), the solubility was 0.0085 mg/mL (≈ 25.6 µM).

Consider `Cl.N[C@@H](Cc1ccc(O)cc1)C(=O)OCCOc1cccc2c1C(=O)c1c(OCCOC(=O)[C@@H](N)Cc3ccc(O)cc3)cc(NC(=O)CCl)cc1C2=O`, for which, in data set [1] (setting [16]), the solubility was over 100 mg/mL. Also, the t1/2 is reported as 1.7 min in [2], 6.5 min in [3] and 70.6 min in data set [4]. Also, the IC50 with HeLa came to 5.4 µM; in data set [6] it was 1.27 µM.

As to `Cl.N=C(N)NCCC[C@H](N)C(=O)OCCOc1cccc2c1C(=O)c1c(OCCOC(=O)[C@@H](N)CCCNC(=N)N)cc(NC(=O)CCl)cc1C2=O`, in data set [1] (setting [16]), the solubility was over 100 mg/mL. The t1/2 in data set [2] stood at 63 min; in data set [3], 0.2 min; in data set [4] it was 187.1 min. Besides, the half-inhibitory concentration (IC50) is 13 µM in the data set with HeLa and 2.07 µM in data set [6].

Regarding `O=C(CCl)Nc1cc(OCCO)c2c(c1)C(=O)c1cccc(OCCO)c1C2=O`, the Activity entry in [7] is “Tde”; in [8], “Dose-dependent effect”; in data set [11], “Tde”; in data set [12], “Dose-dependent effect”. In [1] (buffer), this molecule returned a solubility of 0.06 mg/mL (≈ 143 µM). Moreover, the outcome in data set [9], in data set [10], in data set [13] and in [14] was Active. The results for the IC50 (in the data set with HeLa; in data set [6]) were 3.76 µM and 0.89 µM, respectively.

On to `Cl.NCCCC[C@H](N)C(=O)OCCOc1cccc2c1C(=O)c1c(OCCOC(=O)[C@@H](N)CCCCN)cc(NC(=O)CCl)cc1C2=O`, for which the solubility in data set [1] (setting [16]) was over 100 mg/mL. The results for the t1/2 in data set [2], in [3] and in data set [4] were 44.2 min, 2.4 min and 140.8 min, respectively. In addition, the half-inhibitory concentration (IC50) turned out to be 10.7 µM in the data set with HeLa and 1.28 µM in data set [6].

In turn, `Cl.N[C@@H](Cc1ccccc1)C(=O)OCCOc1cccc2c1C(=O)c1c(OCCOC(=O)[C@@H](N)Cc3ccccc3)cc(NC(=O)CCl)cc1C2=O` gave a solubility in [1] (buffer) of 703 mg/mL. Besides, the results for the t1/2 in data set [2], in data set [3] and in data set [4] were 1 min, 6.5 min and 73.7 min, respectively. Further, the IC50 with HeLa is 5.64 µM; in data set [6], 1.23 µM.

Turning to `CC(C)[C@H](N)C(=O)OCCOc1cccc2c1C(=O)c1c(OCCOC(=O)[C@@H](N)C(C)C)cc(NC(=O)CCl)cc1C2=O.Cl`, the solubility in data set [1] (setting [16]) is over 100 mg/mL. In addition, the t1/2 in data set [2] was 25.3 min; in data set [3], 126.3 min; in data set [4], 147.7 min. For the same molecule, the IC50 was 4.15 µM in the data set with HeLa and 1.08 µM in data set [6]. The Drug metabolism result in data set [15] is “Metabolite_Detected”.

With `Cl.N[C@@H](CCC(=O)O)C(=O)OCCOc1cccc2c1C(=O)c1c(OCCOC(=O)[C@@H](N)CCC(=O)O)cc(NC(=O)CCl)cc1C2=O`, the solubility in data set [1] (setting [16]) was over 100 mg/mL. The t1/2 in [2] is listed as 117.9 min; in data set [3], 110 min; in data set [4], 268.6 min; in [5], 156.1 min. Also, the half-maximal inhibitory concentration (IC50) in the data set on HeLa came to 9.11 µM; in data set [6], 3.21 µM.

Consider `CC[C@H](C)[C@H](N)C(=O)OCCOc1cccc2c1C(=O)c1c(OCCOC(=O)[C@@H](N)[C@@H](C)CC)cc(NC(=O)CCl)cc1C2=O.Cl`, for which the solubility in data set [1] (setting [16]) is over 100 mg/mL. The t1/2 amounted to 24.3 min in data set [2], 48.4 min in [3] and 154.5 min in [4]. Moreover, the half-inhibitory concentration (IC50) in the data set on HeLa was 5.75 µM; in [6] it was 1.14 µM.

As to `CSCC[C@H](N)C(=O)OCCOc1cccc2c1C(=O)c1c(OCCOC(=O)[C@@H](N)CCSC)cc(NC(=O)CCl)cc1C2=O.Cl`, the solubility in [1] (setting [16]) is over 100 mg/mL. Also, the t1/2 in data set [2] is recorded as 3.7 min; in data set [3], 12 min; in data set [4] it was 44.8 min. For the same molecule, the half-inhibitory concentration (IC50) was determined as 7.07 µM with HeLa and 1.24 µM in data set [6].

For the molecule `CC(C)C[C@H](N)C(=O)OCCOc1cccc2c1C(=O)c1c(OCCOC(=O)[C@@H](N)CC(C)C)cc(NC(=O)CCl)cc1C2=O.Cl`, the solubility in [1] (setting [16]) was over 100 mg/mL. Also, the figures for the t1/2 in data set [2], in data set [3] and in data set [4] were 2.5 min, 39.6 min and 127.7 min, respectively. Also, the values for the IC50 (in the data set with HeLa; in data set [6]) were 2.8 µM and 1.17 µM, respectively.

As to `Cl.NC(=O)CC[C@H](N)C(=O)OCCOc1cccc2c1C(=O)c1c(OCCOC(=O)[C@@H](N)CCC(N)=O)cc(NC(=O)CCl)cc1C2=O`, the solubility in data set [1] (setting [16]) was over 100 mg/mL. The figures for the t1/2 in data set [2], in [3] and in [4] were 73 min, 66.9 min and 137.1 min, respectively. The figures for the IC50 (with HeLa; in data set [6]) were 12.3 µM and 1.45 µM, respectively.
